Test results: publication PMC8263925 (The Journal of General Physiology, 2021)

Experiments:
Hv1 WT [1] = biological target: T1, Hv1 WT (Homo sapiens, UniProt Q96D96); assay type: cell-based; conditions: for inhibition kinetics: fast and slow components: RDT = 0.2
T1 sequence (Q96D96 1-273): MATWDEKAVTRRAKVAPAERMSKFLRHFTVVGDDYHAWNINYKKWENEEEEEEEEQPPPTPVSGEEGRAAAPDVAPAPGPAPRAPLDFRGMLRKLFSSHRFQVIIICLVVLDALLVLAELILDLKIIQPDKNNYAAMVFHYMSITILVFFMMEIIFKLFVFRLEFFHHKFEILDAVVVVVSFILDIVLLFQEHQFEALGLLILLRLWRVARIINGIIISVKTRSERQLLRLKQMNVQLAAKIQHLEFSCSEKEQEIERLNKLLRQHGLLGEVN
Method in brief: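 WT channel in inside-out oocyte patches, symmetric pH 6.0, 22 ± 1°C. Holding −40 mV, depolarization to +120 mV; relative depolarization time td/(tr + td) of 0.1, 0.2, 0.3 or 0.5. 50 µM perfused into bath, then washed out. End-pulse current normalized. Decay fitted double-exponentially (τfast, τslow, weights, c∞); recovery fitted single-exponentially. n = 7, 7, 5, 8 per RDT; SEM.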

Hv1 WT [2] = biological target: T1, Hv1 WT; conditions: 200 µM; ref Hong et al. (2013); cited from earlier work
Hv1 WT [3] = biological target: T1, Hv1 WT; assay: Inside-out patch, pulsed application of inhibitor to the closed channel; assay type: cell-based; conditions: 100 µM pulses, membrane held at 0 mV or −80 mV
Method in brief: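 WT channel, inside-out oocyte patches, pH 6.0. Test compound (100 µM) applied in 3 s pulses while the membrane was held closed at −40 mV, or at 0 mV or −80 mV. Current read after each pulse with a step to +120 mV. Control pulses of a reference Hv1 inhibitor given first to confirm complete washout between depolarizations.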

Hv1 = conditions: full set of concentration points; ref Zhao et al., 2021; cited from earlier work

N=C(N)Nc1nc2ccccc2[nH]1 [2GBI, 2-guanidinobenzimidazole, reference compound]
return of current to original level upon washout (Hv1 WT [1]; after 50 μM, washout): a few seconds
inhibition at 50 µM (Hv1 WT [1]; read-out: stable inhibited current level (of the original current)): ~50%
G-V shift (Hv1 WT [2]): lack of G-V shift
inhibition when transiently perfused on closed channel (Hv1 WT [3]): failed to produce any inhibition

Cc1[nH]c(N)nc1/C=C/C(=O)c1cc(F)cc(F)c1 [HIFEN, (2E)-3-(2-amino-5-methyl-1H-imidazol-4-yl)-1-(3,5-difluorophenyl)prop-2-en-1-one]
inhibition kinetics: fast and slow components (Hv1 WT [1]; 50 μM): with fast and slow components
Hill coefficient (Hv1): 1.50 ± 0.11

Cc1[nH]c(N)nc1CNC(=O)c1cc(F)cc(F)c1 [HIFNH, N-[(2-amino-5-methyl-1H-imidazol-4-yl)methyl]-3,5-difluorobenzamide]
inhibition kinetics: fast and slow components (Hv1 WT [1]; 50 μM): with fast and slow components

Cc1[nH]c(N)nc1CCC(O)c1cc(F)cc(F)c1 (stereo not shown) [HIFOH, 3-(2-amino-5-methyl-1H-imidazol-4-yl)-1-(3,5-difluorophenyl)propan-1-ol]
inhibition kinetics: fast and slow components (Hv1 WT [1]; 50 μM): did not have a significant slow component

Cc1[nH]c(N)nc1CCC(=O)c1ccccc1 [HIFNF, 3-(2-amino-5-methyl-1H-imidazol-4-yl)-1-phenyl-propan-1-one]
inhibition kinetics: fast and slow components (Hv1 WT [1]; 50 μM): with fast and slow components

Nc1nc2ccccc2[nH]1 [ABI, 2-aminobenzimidazole, reference compound]
extent and kinetics of proton current inhibition compared with 2GBI (Hv1 WT [1]; 50 μM, same conditions as 2GBI): inhibited the proton current to a smaller extent but with similar kinetics
